NadD inh: NadD (S. aureus) enzyme inhibition; purified NadD enzyme, colorimetric absorbance read-out; inhibition, % at 20 µM; 360,000 compounds, 0.78% hits; in the data active means inhibition above about 26%
rCAG RNA binder: binds r(CAG) RNA repeats | r(CAG) RNA repeat, TO-PRO-1 dye displacement fluorescence | inhibition, % at 3 µM | 370,000 compounds, 1.3% hits | AID 651821;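 active means inhibition above the plate cutoff, the mean of all test compounds on that plate plus 3 SD, cut at about 35% in these data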;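 further: higher means more dye released from RNA so lower well fluorescence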
Scp-1 inhibitor: inhibitors of human Scp-1 phosphatase; Q9GZU7; inhibition, % at 20 µM; Recombinant Scp1, phosphopeptide, malachite green phosphate absorbance; 340,000 compounds, 0.88% hits; AID 493091;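 active means inhibition above about 50% at 20 µM, limit read from the data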
Target sequence (Q9GZU7 76-261 limits assumed): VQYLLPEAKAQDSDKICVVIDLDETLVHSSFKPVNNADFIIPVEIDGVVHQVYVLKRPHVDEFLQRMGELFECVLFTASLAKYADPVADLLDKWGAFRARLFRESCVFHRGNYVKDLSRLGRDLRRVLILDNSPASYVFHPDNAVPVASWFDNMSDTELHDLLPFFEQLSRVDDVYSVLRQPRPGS
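assay system = SCP-1 phosphatase catalytic domain, residues 76-261 | buffer or medium = 50 mM Tris acetate pH 5.5, 0.005% Tween-20, 10 mM MgCl2 | incubation = enzyme reaction 45 min at room temperature, colour 5 min, stabilisation 30 min | signal = Phosphate-binding colour reagent, absorbance read at 630 nm | measure = % inhibition at 20 µM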
STEP block: blocks human striatal-enriched tyrosine phosphatase; P54829; recombinant STEP, OMFP fluorogenic substrate, fluorescence; inhibition, % at 20 µM; 360,000 compounds, 0.25% hits; AID 588621;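 active means inhibition at 20 µM, scaled per plate between control wells, above about 37%, limit read from the data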
Target sequence (P54829 whole entry, looked up): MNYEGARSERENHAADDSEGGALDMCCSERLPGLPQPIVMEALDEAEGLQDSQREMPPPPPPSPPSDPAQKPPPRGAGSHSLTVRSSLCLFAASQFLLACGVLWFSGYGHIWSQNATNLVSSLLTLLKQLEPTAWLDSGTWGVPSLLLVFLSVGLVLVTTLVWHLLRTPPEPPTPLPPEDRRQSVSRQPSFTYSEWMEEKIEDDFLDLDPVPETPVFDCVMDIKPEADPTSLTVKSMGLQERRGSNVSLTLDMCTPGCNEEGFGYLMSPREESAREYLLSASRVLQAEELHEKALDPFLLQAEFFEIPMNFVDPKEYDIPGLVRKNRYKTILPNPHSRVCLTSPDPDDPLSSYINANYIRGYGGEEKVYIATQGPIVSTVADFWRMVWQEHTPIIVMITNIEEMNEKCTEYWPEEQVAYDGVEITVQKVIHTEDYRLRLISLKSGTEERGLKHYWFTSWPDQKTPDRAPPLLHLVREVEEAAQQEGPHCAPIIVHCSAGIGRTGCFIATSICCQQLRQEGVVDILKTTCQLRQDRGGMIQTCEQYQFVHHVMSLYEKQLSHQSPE
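Assay system: isolated STEP enzyme / Timing: 20 min at room temperature, dark / Doses: 20 µM, 1% DMSO / Technique: fluorescence intensity, excitation 480 nm, emission 540 nm / Reagent: fluorogenic phosphatase substrate OMFP at 25 µM final / Measure: percent inhibition scaled to no-enzyme and uninhibited-enzyme controls, plate-pattern corrected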
LMPTP inh: blocks human LMPTP phosphatase | 360,000 compounds, 0.22% hits | P24666 | inhibition, % at 20 µM | recombinant LMPTP-A, OMFP fluorogenic substrate, fluorescence intensity;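 active means compounds that cut the enzyme signal by at least half of the control window in the single-dose screen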
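Assay system: LMPTP-A phosphatase enzyme | Input: 0.625 nM enzyme | Also added: Fluorogenic phosphatase substrate OMFP at 400 µM final | Compound dosing: One test concentration per compound, 20 µM, with 3% DMSO overall | Schedule: 50 min enzyme reaction at room temperature, protected from light | Signal: Fluorescence intensity | Benchmarks: no-enzyme and uninhibited controls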
rCAG binder conf: r(CAG) RNA repeat binding, confirmation; shares compounds with rCAG RNA binder; TO-PRO-1 dye displacement fluorescence; inhibition, % at 3 µM; 4,300 compounds, 70% hits; AID 652065;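 active means inhibition above a per-plate cutoff, the mean inhibition of sample wells plus 3 SD, cut at about 35% in these data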;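 further: loss of TO-PRO-1 fluorescence as compound displaces dye from 1x1 AA loop RNA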
dCAG dye counter: disrupts DNA CAG TO-PRO-1 complex, flagging rCAG hits; shares compounds with rCAG RNA binder; d(CAG) DNA oligo TO-PRO-1 dye displacement, fluorescence; inhibition, % at 3 µM; 4,300 compounds, 94% hits;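 active means inhibition above its plate's cutoff, the mean test-well inhibition plus 3 SD, cut at about 4.8% in these data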;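 further: hits displace the dye from DNA and so lower well fluorescence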
A number is an active result; 0 = inactive; - = not tested or not shown. Only some compounds are listed: those with a hit (about 2.6% of all), similar ones and a draw of the others.

SMILES | NadD inh | rCAG RNA binder | Scp-1 inhibitor | STEP block | LMPTP inh | rCAG binder conf | dCAG dye counter
CC(=O)N(\C=C/C=C/C=C1\Sc2ccccc2C1=O)c1ccccc1 | 0 | 45 | 0 | 0 | 0 | 0 | 11
O=C(Nc1ccccc1C(=O)O)c1cc(S(=O)(=O)Nc2cccc(F)c2)ccc1Cl | 0 | 45.5 | 0 | 0 | 0 | 0 | 9.3
COC(=O)[C@]12C[C@H](CC(=O)NCc3cccs3)C(=O)N(CCC3=CCCCC3)C1=C[C@H](C(C)(C)C)O[C@@H]2C | - | 0 | - | - | - | - | -
Cc1ccc(S(=O)(=O)Nc2nc(C)c(NC(=O)Nc3ccc(Cl)cc3Cl)s2)cc1 | 0 | 62 | 0 | 0 | 0 | 59 | 24
O=C(Nc1ccc(Br)c2ccccc12)c1ccc2ccccc2c1O | 0 | 77 | 0 | 0 | 0 | 78 | 40
CCN(CC)c1nc(C)nc2c1nnn2Cc1ccccc1 | - | 0 | - | - | - | - | -
O=C(O)c1ccccc1NS(=O)(=O)c1ccc(NN=Cc2ccccc2F)c([N+](=O)[O-])c1 | 0 | 84 | 0 | 0 | 0 | 92 | 72
Cc1oc(-c2ccc(F)cc2)cc1-c1nn2c(-c3ccco3)nnc2s1 | - | 0 | - | - | - | - | -
O=C(Nc1ccc(N2CCOCC2)cc1)Nc1ccc2nc(-c3ccco3)c(-c3ccco3)nc2c1 | 0 | 0 | 0 | 0 | 0 | - | -
CCCCNC(=O)C1(C(=O)C2CC2)CC(c2ccccc2C(F)(F)F)=NO1 (centres undefined) | - | 0 | - | - | - | - | -
CCCc1cc(=O)n(-c2nc3ccccc3s2)[nH]1 | 0 | 0 | 0 | 0 | 0 | - | -
CN1C(=O)c2cc(NC(=O)Nc3ccccc3)ccc2OC[C@H]2O[C@@H](CC(=O)N[C@H]3CCN(Cc4ccccc4)C3)CC[C@@H]21 | - | 0 | - | - | - | - | -
Cc1nn(-c2ccccc2)c(Cl)c1/C=N/Nc1ccc(Cl)c(C(=O)O)c1 | 0 | 0 | 0 | 0 | 0 | - | -
CC(C)C[C@H](NC(=O)c1nccs1)C(=O)N1CCC[C@H]1C(=O)NCc1ccccc1 | - | 0 | - | - | - | - | -
COC(=O)c1cc(-c2ccc(C)c3ccccc23)c(=O)n2c1CCC2 | - | 0 | - | - | - | - | -
CC(C)NC(=O)NC1CCN(CC(=O)Nc2ccc3c(c2)OCCO3)CC1 | - | 0 | - | - | - | - | -
O=C(Nc1ccc(C(=O)O)cc1)/C(=C\c1ccc2c(c1)OCO2)NC(=O)c1ccc(Br)cc1 | 0 | 39 | 0 | 0 | 0 | 0 | 8.0
CCNC(=O)OCCN1C(=O)CCC12CCC(c1ccc(Cl)cc1)CC2 (centres undefined) | - | 0 | - | - | - | - | -
Cc1occc1-c1nnc(SCC(=O)NCc2ccc(Cl)cc2)n1-c1ccccc1 | - | 0 | - | - | - | - | -
CCOC(=O)C1=NOC(C(=O)NCCO)(C(=O)C2CC2)C1 (centres undefined) | - | 0 | - | - | - | - | -
CS(=O)(=O)c1ccc2nc(NC(=O)Nc3cccc(Cl)c3)sc2c1 | 0 | 71.3 | 0 | 0 | 0 | 63.3 | 46.9
O=S(=O)(Nc1nc2ccccc2nc1NCC1CCCO1)c1cccc(Cl)c1 (centres undefined) | 0 | 54 | 0 | 0 | 0 | 40 | 10
COc1ccc(NC(=O)Nc2ccc(OC)cc2)cc1 | 0 | 0 | 0 | 0 | 0 | - | -
Cc1oc2cc3oc(=O)c(CC(=O)O)c(C)c3cc2c1-c1ccccc1 | 0 | 46.6 | 0 | 0 | 0 | 39.2 | 11.3
COc1cccc(-c2nn(-c3ccccc3)cc2/C=C(/NC(=O)c2ccccc2)C(=O)O)c1 | 0 | 38.2 | 0 | 0 | 0 | 38.3 | 9.2
SMILES | NadD inh | rCAG RNA binder | Scp-1 inhibitor | STEP block | LMPTP inh | rCAG binder conf | dCAG dye counter
O=[N+]([O-])c1c(Nc2ccccc2O)ccc2nonc12 | 0 | 0 | 0 | 0 | 0 | - | -
Cc1c(C)c2c(OCC(=O)N[C@@H](Cc3ccccc3)C(=O)O)cc3c(c2oc1=O)CCC(C)(C)O3 | 0 | 44.9 | 0 | 0 | 0 | 48.4 | 12.7
O=C(NCc1ccccc1)[C@@H]1CCCN1C(=O)[C@H]1CCCN1C(=O)c1cccc2ccccc12 | - | 0 | - | - | - | - | -
O=C(COC(=O)c1cccc(NS(=O)(=O)c2ccc(F)c(F)c2)c1)NC(=O)NC1CCCC1 | 0 | 36 | 0 | 0 | 0 | 0 | 5.0
CCCCOC(=O)c1ccc(Nc2ncnc3nc[nH]c23)cc1 | 0 | 0 | 0 | 0 | 0 | - | -
COc1ccc(-n2c(Cc3cccs3)nnc2SCC(=O)Nc2ccc(OCc3ccccc3)cc2)cc1 | - | 0 | - | - | - | - | -
O=C(NNC(=O)c1cc2ccccc2cc1O)Nc1ccccc1F | 0 | 41 | 0 | 0 | 0 | 0 | 7.2
CC(=NNC(=S)N1CCCC1)c1ccccn1 | 0 | 0 | - | 0 | 0 | - | -
COc1ccc2c(c1)c(=O)oc1cc(OCC(=O)NC3CC3)ccc12 | 0 | 0 | 0 | 0 | 0 | - | -
OC(c1ccccc1)(c1ccccc1)C1CCN(CCCOc2ccc(-c3ccc(F)cc3F)cc2)CC1 | - | 0 | - | - | - | - | -
Cc1cc(OCc2cc(C(=O)N(C)CCOc3ccccc3)no2)cc(C)c1Cl | 0 | 0 | 0 | 0 | 0 | - | -
CCOC(=O)c1sc(N2N=C(C)/C(=C\c3ccc(OCC(=O)OC)cc3)C2=O)nc1C | 0 | 52.1 | 0 | 0 | 0 | 45.4 | 10.0
CC1(C(=O)NS(=O)(=O)c2cccc(F)c2)CCN1C(=O)c1ccccc1CCc1ccccc1 (centres undefined) | 0 | 51.8 | - | 0 | 0 | 43.1 | 11.1
COC(=O)c1sc(NC(=O)c2ccc(Cn3cc(Cl)cn3)o2)c(C#N)c1C | 0 | 48 | 0 | 0 | 0 | 42 | 13
CC(C)(C)OC(=O)NCc1ccccc1/C=C/S(=O)(=O)NCc1ccc(F)cc1 | - | 0 | - | - | - | - | -
CC1(C(=O)NS(=O)(=O)c2cccc(OC(F)F)c2)CCN1C(=O)Cc1ccccc1 (centres undefined) | 0 | 0 | - | 0 | 0 | - | -
O=C(NC1CCN(Cc2ccccc2)CC1)c1cccc(S(=O)(=O)Nc2cc(C(F)(F)F)ccc2Cl)c1 | 0 | 63.5 | 0 | 0 | 0 | 54.8 | 17.0
CCOC(=O)c1ccc(NC(=O)c2cc(S(=O)(=O)N3CCOCC3)ccc2O)cc1 | 0 | 48.9 | 0 | 0 | 0 | 39.7 | 9.2
O=C(NNc1nc2c(F)cccc2s1)c1cc(=O)c2ccccc2o1 | 0 | 58 | 0 | 0 | 0 | 68 | 24
CSC(=Cc1ccc(C(=O)c2ccc(C)cc2)n1C)S(C)=O (centres undefined) | - | 0 | - | - | - | - | -
O=[N+]([O-])c1cccc(S(=O)(=O)Nc2nc3ccccc3nc2Nc2cccc(S(=O)(=O)N3CCCCC3)c2)c1 | 0 | 52 | 0 | 0 | 0 | 95 | 86
